Data published in article PMC2217059 (The Journal of General Physiology, 1997).
“And” between values parts separate entries of the source, which are not always exact repeats. Identical values can stand only once. Like-named read-outs stand apart in the source and are kept apart here. Each block holds one molecule with its values, some of them ahead of it.

Key:
Na,K-ATPase [1] = settings: read-out: K diss, Na+-form (E1-form), I < 0.1 M, ref Nørby and Jensen, 1971, Hegyvary and Post, Jørgensen, 1975, Skou and Esmann, 1981; cited from earlier work
Na,K-ATPase [2] = biological target: T1, Na,K-ATPase (Sus scrofa, UniProt P05024); assay: Equilibrium binding of 14C-ADP to membrane-bound Na,K-ATPase; set-up: species or system pig; settings: for Kd: read-out: K diss for ADP-binding
In short: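 The enzyme was membrane-bound Na,K-ATPase from pig kidney outer medulla, SDS-extracted. It was mixed on ice with water or Na+ salt in imidazole/sucrose/EDTA (pH 7.4), then with 14C-ADP (stock 40 μM) in Tris buffer (pH 6.3). NO3− and SO4 2− series used enzyme washed into buffer titrated with HNO3 or H2SO4. Final pH was 7.65–7.82 and basal I 78 mM. Samples were centrifuged at 100,000 g for 60 min at 0–2°C; bound ADP was total minus supernatant. Kdiss came from nonlinear regression with a common Bmax per series.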

[3] = tested on: Na,K-ATPase mutant Lys480Glu; settings: ref Wang and Farley, 1992; cited from earlier work
Na,K-ATPase [4] = biological target: T1, Na,K-ATPase; assay: Na,K-ATPase activity; assay type: biochemical, pig
[5] = tested on: Na,K-ATPase Asp369 substituted with Asn or Ala; settings: Asp369 substituted with uncharged Asn or Ala; ref Pedersen et al., 1996; cited from earlier work
[6] = I around 0.1 M, cited from earlier work
Na,K-ATPase [7] = biological target: T1, Na,K-ATPase; settings: cited from earlier work
Na,K-ATPase [8] = biological target: T1, Na,K-ATPase; assay: Effect of NO3− on ADP-binding, competitive model of Fig. 4; set-up: species or system pig; settings: line through (0,1); I 78–228 mM and constant I 178 mM
In short: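 ADP-binding affinities for pig kidney membrane Na,K-ATPase were determined by centrifugation binding at 0–2°C. Kdiss/KA was plotted against [NO3−] for the NaNO3 series (I 78–228 mM). […] A line through (0,1) was fitted, and KN for ENO3 was taken as the reciprocal slope.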

[9] = tested on: H+-translocating Mg-ATPases from tissues of higher plants; settings: ref Sze, 1985, Jacoby, 1987, Blumwald et al.; cited from earlier work
Na,K-ATPase [10] = biological target: T1, Na,K-ATPase; assay: K+-dependent p-nitrophenylphosphatase; assay type: biochemical, pig
In short: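 K+-pNPPase was assayed at 37°C, pH 7.4, in 30 mM histidine/HCl with 10 pmol enzyme·ml−1, 20 mM MgCl2, K+ salts and 10 mM Na2pNPP (basal I ~90 mM). Substrate-dependence runs varied Na2pNPP at 0.05–0.4 M KCl. After 3 min, reactions were stopped with ice-cold TCA (final 5%) and p-nitrophenol was measured. Blanks were reagent blanks without enzyme. Results are the mean of two to four experiments.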

decrease of apparent affinity for ADP with salt (Na,K-ATPase [2]; 0–0.5 M NaCl, Na2SO4, NaNO3, 0.1 M Na-acetate, NaSCN, NaClO4): up to 30 times
Bmax of ADP-binding (Na,K-ATPase [2]; Exp. A2, NaCl series, [Cl−] 119 mM, I 178 mM): 1.20 ± 0.01 µM
Bmax of ADP-binding (Na,K-ATPase [2]; Exp. A3, NaCl series, [Cl−] 219 mM, I 278 mM): 1.20 ± 0.02 µM
Bmax of ADP-binding (Na,K-ATPase [2]; Exp. A4, NaCl series, [Cl−] 319 mM, I 378 mM): 1.13 ± 0.11 µM
Bmax of ADP-binding (Na,K-ATPase [2]; Exp. A5, NaCl series, [Cl−] 394 mM, I 453 mM): 1.29 ± 0.09 µM
Bmax of ADP-binding (Na,K-ATPase [2]; Exp. A6, NaCl series, [Cl−] 469 mM, I 528 mM): 1.20 ± 0.11 µM
Bmax of ADP-binding (Na,K-ATPase [2]; Exp. A7, NaCl series, [Cl−] 519 mM, I 578 mM): 0.98 ± 0.09 µM
Bmax of ADP-binding (Na,K-ATPase [2]; Exp. B1, Na2SO4 series, [SO4 2−] 6 mM, I 78 mM): 1.70 ± 0.04 µM
Bmax of ADP-binding (Na,K-ATPase [2]; Exp. B2, Na2SO4 series, [SO4 2−] 6 mM, I 78 mM): 1.73 ± 0.02 µM
Bmax of ADP-binding (Na,K-ATPase [2]; Exp. B3, Na2SO4 series, [SO4 2−] 36 mM, I 168 mM): 1.71 ± 0.02 µM
Bmax of ADP-binding (Na,K-ATPase [2]; Exp. B4, Na2SO4 series, [SO4 2−] 66 mM, I 258 mM): 1.77 ± 0.03 µM
Bmax of ADP-binding (Na,K-ATPase [2]; Exp. B5, Na2SO4 series, [SO4 2−] 96 mM, I 348 mM): 1.72 ± 0.06 µM
Bmax of ADP-binding (Na,K-ATPase [2]; Exp. B6, Na2SO4 series, [SO4 2−] 126 mM, I 438 mM): 1.96 ± 0.10 µM
Bmax of ADP-binding (Na,K-ATPase [2]; Exp. B7, Na2SO4 series, [SO4 2−] 156 mM, I 528 mM): 1.77 ± 0.08 µM
Bmax of ADP-binding (Na,K-ATPase [2]; Exp. C1, NaNO3 series, [NO3−] 19 mM, I 78 mM): 1.80 ± 0.02 µM
Bmax of ADP-binding (Na,K-ATPase [2]; Exp. C2, NaNO3 series, [NO3−] 24 mM, I 83 mM): 1.83 ± 0.03 µM
Bmax of ADP-binding (Na,K-ATPase [2]; Exp. C3, NaNO3 series, [NO3−] 49 mM, I 108 mM): 1.80 ± 0.03 µM
Bmax of ADP-binding (Na,K-ATPase [2]; Exp. C4, NaNO3 series, [NO3−] 79 mM, I 138 mM): 1.84 ± 0.04 µM
Bmax of ADP-binding (Na,K-ATPase [2]; Exp. C5, NaNO3 series, [NO3−] 79 mM, I 138 mM): 1.84 ± 0.01 µM
Bmax of ADP-binding (Na,K-ATPase [2]; Exp. C6, NaNO3 series, [NO3−] 109 mM, I 168 mM): 1.78 ± 0.06 µM
Bmax of ADP-binding (Na,K-ATPase [2]; Exp. C7, NaNO3 series, [NO3−] 139 mM, I 198 mM): 1.80 ± 0.06 µM
Bmax of ADP-binding (Na,K-ATPase [2]; Exp. C8, NaNO3 series, [NO3−] 169 mM, I 228 mM): 1.82 ± 0.08 µM
Kd (Na,K-ATPase [2]; 19 mM Cl− + 100 mM Na+ salt of ClO4−, I 178 mM): 38.6 ± 0.7 µM
Kd (Na,K-ATPase [2]; 19 mM Cl− + 100 mM Na+ salt of NO3−, I 178 mM): 3.24 ± 0.05 µM
Kd (Na,K-ATPase [2]; 19 mM Cl− + 100 mM Na+ salt of SCN−, I 178 mM): 18.3 ± 0.2 µM
Kd (Na,K-ATPase [2]; 19 mM Cl− + 100 mM Na-acetate, I 178 mM): 0.635 ± 0.004 µM
Kd (Na,K-ATPase [2]; 19 mM Cl− + 100 mM NaCl (Cl−), I 178 mM): 0.64 ± 0.007 µM
SMILES: Nc1ncnc2c1ncn2[C@@H]1O[C@H](COP(=O)(O)OP(=O)(O)O)[C@@H](O)[C@H]1O [ADP]
Kd (Na,K-ATPase [1]): < 1 µM

change of K m for ATP with increasing I (Na,K-ATPase [4]; 20 mM KCl, [Mgtot] = [ATP] + 1 mM, 0.16–0.75 M NaCl, 37°C, pH 7.4): slight decrease
SMILES: Nc1ncnc2c1ncn2[C@@H]1O[C@H](COP(=O)(O)OP(=O)(O)OP(=O)(O)O)[C@@H](O)[C@H]1O [ATP]
reduction of affinity for ATP [3]: ~10 fold
increase in affinity for ATP at the high-affinity site [5]: 20–30 fold

SMILES: O=C(O)CN(CCN(CC(=O)O)CC(=O)O)CC(=O)O [H2EDTA^2−]
pKa ([6]; ref Kortüm et al., 1961): 6.5

SMILES: [K+] [K^+]
K 0.5 for K+, chosen for the model (Na,K-ATPase [7]; K+-pNPPase model with Na+/K+ competition, ref Beaugé et al., 1984): 2 mM

SMILES: O=[N+]([O-])O [NO3 ^−]
slope of K diss/K A versus [NO3−] (Na,K-ATPase [8]): 0.0309 ± 0.0006 mM⁻¹ and 0.031 mM⁻¹
K 0.5 of inhibition [9]: 10 to 50 mM
specific anion effect on K+-pNPPase activity (Na,K-ATPase [10]; KNO3 compared with KCl, 10 mM Na2pNPP, also 25 mM pNPP): does not have any special effect

inhibitory effect on Na,K-ATPase activity, less than that of NaCl (Na,K-ATPase [4]; activity plotted versus I, 20 mM KCl, 3 mM ATP, 4 mM MgCl2): 10–30%
SMILES: O=S(=O)([O-])[O-].[Na+].[Na+] [Na2SO4]

effect on Na,K-ATPase activity compared with NaCl (Na,K-ATPase [4]; up to 800 mM, not shown): the same results as with NaCl
SMILES: CC(=O)[O-].[Na+] [Na-acetate]

SMILES: NC(CO)(CO)CO [TrisH^+]
pKa ([6]; ref Perrin, 1965): 8.8

SMILES: c1c[nH]cn1 [imidazoleH^+]
pKa ([6]; ref Perrin, 1965): 7.5

K 0.5 for pNPP (Na,K-ATPase [10]; 0.125 M ClO4−): ~5.5 mM
K 0.5 for pNPP (Na,K-ATPase [10]; 0.125 M Cl−): about 4.5 mM
K m for pNPP (Na,K-ATPase [10]; highest values reached with increasing [KCl] (0.05–0.6 M KCl), 37°C, pH 7.4): 10–12 mM
SMILES: O=[N+]([O-])c1ccc(OP(=O)(O)O)cc1 [pNPP, p-nitrophenylphosphate]
K m for pNPP (Na,K-ATPase [7]; low ionic strength, ref Skou, 1974, Campos et al., 1988, Fig. 9 in this paper): 2–3 mM
